Source: ChEMBL document CHEMBL4382192, “Discovery of a potent dual ALK and EGFR T790M inhibitor” (Eur J Med Chem, 2017)

Columns and labels:
[1] = target: Atypical kinase COQ8A, mitochondrial (Homo sapiens) (UniProt Q8NI60); assay: Binding affinity to wild-type human full length ADCK3 (M280 to Q647 residues) expressed in bacterial expression system assessed as residual binding level at 1 uM by Kinomescan method relative to control
[2] = target: Serine/threonine-protein kinase DCLK2 (Homo sapiens) (UniProt Q8N568); assay: Binding affinity to wild-type human partial length DCAMKL2 (K273 to V664 residues) expressed in bacterial expression system assessed as residual binding level at 1 uM by Kinomescan method relative to control
[3] = target: Phosphorylase b kinase gamma catalytic chain, liver/testis isoform (Homo sapiens) (UniProt P15735); assay: Binding affinity to wild-type human partial length PHKG2 (M1 to W300 residues) expressed in bacterial expression system assessed as residual binding level at 1 uM by Kinomescan method relative to control
[4] = target: Ribosomal protein S6 kinase beta-1 (Homo sapiens) (UniProt P23443); assay: Binding affinity to wild-type human partial length S6K1 (M1 to S421 residues) expressed in mammalian expression system assessed as residual binding level at 1 uM by Kinomescan method relative to control
[5] = target: Rho-associated protein kinase 2 (Homo sapiens) (UniProt O75116); assay: Binding affinity to wild-type human partial length ROCK2 (M1 to T431 residues) expressed in mammalian expression system assessed as residual binding level at 1 uM by Kinomescan method relative to control
[6] = system: Epidermal growth factor receptor (Homo sapiens), P00533 [UNDEFINED MUTATION]; assay: Binding affinity to human partial length EGFR L747-E749del/A750P mutant expressed in bacterial expression system assessed as residual binding level at 1 uM by Kinomescan method relative to control
Summary of the method: (§1)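 Kinome-wide selectivity panel run by the KINOMEscan method, with the test compound at a single concentration of 1 μM. Wild-type and mutant kinases were profiled in the same screen.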

[7] = target: Tyrosine-protein kinase Mer (Homo sapiens) (UniProt Q12866); assay: Binding affinity to wild-type human partial length MERTK (R557 to L884 residues) expressed in bacterial expression system assessed as residual binding level at 1 uM by Kinomescan method relative to control
[8] = system: Tyrosine-protein kinase ABL1 (Homo sapiens), P00519 [F317L]; assay: Binding affinity to human phosphorylated ABL1 F317L mutant (S229 to K512 residues) expressed in mammalian expression system assessed as residual binding level at 1 uM by Kinomescan method relative to control; summary of the method: as §1
[9] = target: Calcium/calmodulin-dependent protein kinase type II subunit beta (Homo sapiens) (UniProt Q13554); assay: Binding affinity to wild-type human partial length CAMK2B (M1 to Q380 residues) expressed in bacterial expression system assessed as residual binding level at 1 uM by Kinomescan method relative to control
[10] = target: Cyclin-dependent kinase-like 2 (Homo sapiens) (UniProt Q92772); assay: Binding affinity to wild-type human partial length CDKL2 (M1 to D327 residues) expressed in bacterial expression system assessed as residual binding level at 1 uM by Kinomescan method relative to control
[11] = target: Proto-oncogene tyrosine-protein kinase Src (Homo sapiens) (UniProt P12931); assay: Binding affinity to wild-type human partial length SRC (L240 to L536 residues) expressed in bacterial expression system assessed as residual binding level at 1 uM by Kinomescan method relative to control
[12] = target: Inhibitor of nuclear factor kappa-B kinase subunit beta (Homo sapiens) (UniProt O14920); assay: Binding affinity to wild-type human full length IKK-beta (M1 to S756 residues) expressed in mammalian expression system assessed as residual binding level at 1 uM by Kinomescan method relative to control
Summary of the method: (§2)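 Single-point kinome-wide KINOMEscan binding panel, test compound at 1 μM, run by the provider's standard protocol.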

[13] = target: Phosphatidylinositol 5-phosphate 4-kinase type-2 gamma (Homo sapiens) (UniProt Q8TBX8); assay: Binding affinity to wild-type human partial length PIP5K2C (M1 to A421 residues) expressed in mammalian expression system assessed as residual binding level at 1 uM by Kinomescan method relative to control
[14] = target: Mitogen-activated protein kinase kinase kinase 7 (Homo sapiens) (UniProt O43318); assay: Binding affinity to wild-type human partial length TAK1 (M1 to Q303 residues) expressed in mammalian expression system assessed as residual binding level at 1 uM by Kinomescan method relative to control
[15] = target: NUAK family SNF1-like kinase 1 (Homo sapiens) (UniProt O60285); assay: Binding affinity to wild-type human partial length ARK5 (E25 to I332 residues) expressed in bacterial expression system assessed as residual binding level at 1 uM by Kinomescan method relative to control
[16] = target: Dual specificity mitogen-activated protein kinase kinase 6 (Homo sapiens) (UniProt P52564); assay: Binding affinity to wild-type human partial length MEK6 (K36 to D334 residues) expressed in bacterial expression system assessed as residual binding level at 1 uM by Kinomescan method relative to control
[17] = target: Serine/threonine-protein kinase D2 (Homo sapiens) (UniProt Q9BZL6); assay: Binding affinity to wild-type human partial length PRKD2 (A519 to E838 residues) expressed in bacterial expression system assessed as residual binding level at 1 uM by Kinomescan method relative to control
[18] = Tmax in mouse at 10 mg/kg, po; format: ADME, organism-based; settings: in vivo
[19] = target: Mitogen-activated protein kinase 3 (Homo sapiens) (UniProt P27361); assay: Binding affinity to wild-type human full length ERK1 (M1 to P379 residues) expressed in bacterial expression system assessed as residual binding level at 1 uM by Kinomescan method relative to control; summary of the method: as §2
[20] = target: Serine/threonine-protein kinase PAK 6 (Homo sapiens) (UniProt Q9NQU5); assay: Binding affinity to wild-type human partial length PAK6 (N298 to C681 residues) expressed in bacterial expression system assessed as residual binding level at 1 uM by Kinomescan method relative to control
[21] = target: Ephrin type-B receptor 1 (Homo sapiens) (UniProt P54762); assay: Binding affinity to wild-type human partial length EPHB1 (P589 to T911 residues) expressed in bacterial expression system assessed as residual binding level at 1 uM by Kinomescan method relative to control
[22] = system: Receptor-type tyrosine-protein kinase FLT3 (Homo sapiens), P36888 [R834Q]; assay: Binding affinity to human partial length FLT3 R834Q mutant (V592 to Y969 residues) expressed in mammalian expression system assessed as residual binding level at 1 uM by Kinomescan method relative to control; summary of the method: as §1
[23] = system: Epidermal growth factor receptor (Homo sapiens), P00533 [L858R]; assay: Binding affinity to human partial length EGFR L858R mutant (R669 to V1011 residues) expressed in bacterial expression system assessed as residual binding level at 1 uM by Kinomescan method relative to control; summary of the method: as §1
[24] = target: Insulin receptor (Homo sapiens, UniProt P06213); assay: Binding affinity to wild-type human partial length INSR (P997 to E1318 residues) expressed in mammalian expression system assessed as residual binding level at 1 uM by Kinomescan method relative to control

Sequence of Tyrosine-protein kinase Mer (Homo sapiens) (Q12866 whole entry, the tested form may be a part): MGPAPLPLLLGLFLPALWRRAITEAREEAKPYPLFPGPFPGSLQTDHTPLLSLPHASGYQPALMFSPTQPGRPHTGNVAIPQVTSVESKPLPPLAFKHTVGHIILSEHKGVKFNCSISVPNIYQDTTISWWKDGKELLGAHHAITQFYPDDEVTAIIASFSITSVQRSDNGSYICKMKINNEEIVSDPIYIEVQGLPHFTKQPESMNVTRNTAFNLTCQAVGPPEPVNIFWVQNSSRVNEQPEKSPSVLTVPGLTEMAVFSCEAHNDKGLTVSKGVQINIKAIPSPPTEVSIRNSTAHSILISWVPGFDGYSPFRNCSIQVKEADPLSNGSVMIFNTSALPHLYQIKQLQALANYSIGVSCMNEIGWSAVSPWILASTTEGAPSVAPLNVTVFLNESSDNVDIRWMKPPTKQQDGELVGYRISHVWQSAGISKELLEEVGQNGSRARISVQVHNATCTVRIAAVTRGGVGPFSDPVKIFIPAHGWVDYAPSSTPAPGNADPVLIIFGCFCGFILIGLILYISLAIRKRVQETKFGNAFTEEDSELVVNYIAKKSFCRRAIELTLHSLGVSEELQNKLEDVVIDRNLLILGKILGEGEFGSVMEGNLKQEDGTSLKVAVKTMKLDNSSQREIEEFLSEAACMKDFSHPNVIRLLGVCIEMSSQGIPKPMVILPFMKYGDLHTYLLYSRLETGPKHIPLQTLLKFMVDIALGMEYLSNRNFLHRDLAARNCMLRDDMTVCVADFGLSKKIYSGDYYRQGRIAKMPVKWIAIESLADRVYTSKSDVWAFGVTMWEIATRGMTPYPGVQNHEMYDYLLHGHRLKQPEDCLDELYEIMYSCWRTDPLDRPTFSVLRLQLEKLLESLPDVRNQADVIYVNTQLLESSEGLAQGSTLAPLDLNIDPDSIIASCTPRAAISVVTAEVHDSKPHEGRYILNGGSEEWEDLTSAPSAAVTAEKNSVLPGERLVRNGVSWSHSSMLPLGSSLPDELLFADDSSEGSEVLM
Sequence of Atypical kinase COQ8A, mitochondrial (Homo sapiens) (Q8NI60 163-647 limits assumed): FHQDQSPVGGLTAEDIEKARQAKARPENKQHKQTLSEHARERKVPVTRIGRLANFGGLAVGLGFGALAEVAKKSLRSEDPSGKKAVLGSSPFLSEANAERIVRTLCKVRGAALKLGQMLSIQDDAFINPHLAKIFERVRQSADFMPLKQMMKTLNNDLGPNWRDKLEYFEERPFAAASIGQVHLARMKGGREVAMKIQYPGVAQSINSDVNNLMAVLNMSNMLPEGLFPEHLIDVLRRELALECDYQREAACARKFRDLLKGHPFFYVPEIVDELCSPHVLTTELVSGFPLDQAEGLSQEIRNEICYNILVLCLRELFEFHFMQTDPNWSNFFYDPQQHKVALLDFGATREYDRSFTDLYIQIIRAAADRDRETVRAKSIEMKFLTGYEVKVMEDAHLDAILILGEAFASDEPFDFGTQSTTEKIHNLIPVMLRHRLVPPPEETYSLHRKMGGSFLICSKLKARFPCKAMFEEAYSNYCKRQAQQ
Sequence of Calcium/calmodulin-dependent protein kinase type II subunit beta (Homo sapiens) (Q13554 whole entry, the tested form may be a part): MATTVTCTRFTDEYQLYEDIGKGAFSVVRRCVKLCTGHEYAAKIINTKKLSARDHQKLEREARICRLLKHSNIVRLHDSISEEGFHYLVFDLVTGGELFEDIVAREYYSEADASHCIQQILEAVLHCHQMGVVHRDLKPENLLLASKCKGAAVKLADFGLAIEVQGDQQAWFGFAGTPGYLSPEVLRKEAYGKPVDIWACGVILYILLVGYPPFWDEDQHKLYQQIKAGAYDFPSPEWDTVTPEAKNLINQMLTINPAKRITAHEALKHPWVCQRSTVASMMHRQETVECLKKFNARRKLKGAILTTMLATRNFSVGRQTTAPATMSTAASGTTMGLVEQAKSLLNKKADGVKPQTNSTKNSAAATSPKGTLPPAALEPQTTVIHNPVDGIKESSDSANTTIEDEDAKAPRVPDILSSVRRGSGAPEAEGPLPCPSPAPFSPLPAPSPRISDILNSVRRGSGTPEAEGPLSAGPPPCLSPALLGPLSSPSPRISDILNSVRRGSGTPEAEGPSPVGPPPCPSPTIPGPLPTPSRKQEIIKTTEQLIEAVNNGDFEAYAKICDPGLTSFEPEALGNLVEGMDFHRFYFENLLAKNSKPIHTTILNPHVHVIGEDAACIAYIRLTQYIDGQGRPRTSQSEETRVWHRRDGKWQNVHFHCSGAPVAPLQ
Sequence of Ephrin type-B receptor 1 (Homo sapiens) (P54762 whole entry, the tested form may be a part): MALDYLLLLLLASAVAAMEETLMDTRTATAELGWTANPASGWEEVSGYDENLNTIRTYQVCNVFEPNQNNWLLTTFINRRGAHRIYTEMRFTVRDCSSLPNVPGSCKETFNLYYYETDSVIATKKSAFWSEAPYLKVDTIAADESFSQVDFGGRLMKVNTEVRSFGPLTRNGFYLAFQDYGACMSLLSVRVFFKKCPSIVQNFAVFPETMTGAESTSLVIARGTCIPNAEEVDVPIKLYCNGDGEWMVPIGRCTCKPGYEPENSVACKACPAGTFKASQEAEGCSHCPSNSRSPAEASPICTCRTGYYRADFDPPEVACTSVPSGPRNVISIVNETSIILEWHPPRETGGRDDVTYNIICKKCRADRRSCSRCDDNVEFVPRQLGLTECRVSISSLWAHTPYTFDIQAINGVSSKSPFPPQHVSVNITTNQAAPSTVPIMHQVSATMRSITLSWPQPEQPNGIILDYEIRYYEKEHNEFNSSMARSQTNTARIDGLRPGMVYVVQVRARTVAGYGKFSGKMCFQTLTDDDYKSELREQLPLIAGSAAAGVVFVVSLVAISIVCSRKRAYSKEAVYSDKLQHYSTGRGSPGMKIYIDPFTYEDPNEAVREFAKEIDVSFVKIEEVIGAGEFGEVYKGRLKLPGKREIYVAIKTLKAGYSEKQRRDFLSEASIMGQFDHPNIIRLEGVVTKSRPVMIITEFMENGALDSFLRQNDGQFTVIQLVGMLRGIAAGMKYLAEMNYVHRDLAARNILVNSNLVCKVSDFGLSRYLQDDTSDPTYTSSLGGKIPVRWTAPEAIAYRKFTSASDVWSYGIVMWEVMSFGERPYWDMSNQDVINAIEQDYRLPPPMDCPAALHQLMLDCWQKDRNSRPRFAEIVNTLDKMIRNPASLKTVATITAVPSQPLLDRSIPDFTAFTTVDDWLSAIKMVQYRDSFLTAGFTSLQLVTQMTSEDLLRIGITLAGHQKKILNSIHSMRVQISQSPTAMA
Sequence of Mitogen-activated protein kinase kinase kinase 7 (Homo sapiens) (O43318 whole entry, the tested form may be a part): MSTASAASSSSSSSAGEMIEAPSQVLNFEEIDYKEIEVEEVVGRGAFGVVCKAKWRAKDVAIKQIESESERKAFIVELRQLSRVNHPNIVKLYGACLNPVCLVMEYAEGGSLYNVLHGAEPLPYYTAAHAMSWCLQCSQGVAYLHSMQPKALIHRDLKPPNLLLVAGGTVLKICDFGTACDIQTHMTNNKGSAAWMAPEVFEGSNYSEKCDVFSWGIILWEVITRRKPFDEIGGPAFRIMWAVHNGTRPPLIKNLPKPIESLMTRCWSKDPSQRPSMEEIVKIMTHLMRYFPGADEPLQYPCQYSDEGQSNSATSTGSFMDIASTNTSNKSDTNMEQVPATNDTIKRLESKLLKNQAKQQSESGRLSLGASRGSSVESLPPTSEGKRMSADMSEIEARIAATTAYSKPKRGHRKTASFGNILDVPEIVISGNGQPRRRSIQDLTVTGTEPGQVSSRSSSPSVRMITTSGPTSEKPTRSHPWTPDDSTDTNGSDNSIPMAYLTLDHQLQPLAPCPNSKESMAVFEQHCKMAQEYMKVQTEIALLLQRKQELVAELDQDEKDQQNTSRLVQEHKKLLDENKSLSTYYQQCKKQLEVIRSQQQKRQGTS
Sequence of Inhibitor of nuclear factor kappa-B kinase subunit beta (Homo sapiens) (O14920 whole entry, the tested form may be a part): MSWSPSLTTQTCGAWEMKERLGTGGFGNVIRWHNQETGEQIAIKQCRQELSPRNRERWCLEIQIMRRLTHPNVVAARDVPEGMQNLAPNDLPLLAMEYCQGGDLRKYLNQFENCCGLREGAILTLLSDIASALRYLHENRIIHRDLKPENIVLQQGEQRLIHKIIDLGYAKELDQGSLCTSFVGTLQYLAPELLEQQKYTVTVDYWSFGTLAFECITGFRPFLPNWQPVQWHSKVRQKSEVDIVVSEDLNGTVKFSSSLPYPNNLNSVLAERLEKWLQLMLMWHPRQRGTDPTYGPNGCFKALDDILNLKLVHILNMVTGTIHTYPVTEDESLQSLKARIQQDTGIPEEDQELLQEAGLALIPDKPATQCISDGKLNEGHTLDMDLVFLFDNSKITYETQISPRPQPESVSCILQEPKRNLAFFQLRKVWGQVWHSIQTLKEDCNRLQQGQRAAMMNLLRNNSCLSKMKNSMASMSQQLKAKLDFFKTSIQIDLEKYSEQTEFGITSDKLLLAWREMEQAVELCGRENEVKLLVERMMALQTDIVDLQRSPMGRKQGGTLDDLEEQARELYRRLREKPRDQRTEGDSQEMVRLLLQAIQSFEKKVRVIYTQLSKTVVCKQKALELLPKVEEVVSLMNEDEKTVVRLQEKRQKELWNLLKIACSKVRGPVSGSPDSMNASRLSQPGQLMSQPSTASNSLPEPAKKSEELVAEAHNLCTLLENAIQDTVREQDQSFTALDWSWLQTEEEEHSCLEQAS
Sequence of Dual specificity mitogen-activated protein kinase kinase 6 (Homo sapiens) (P52564 whole entry, the tested form may be a part): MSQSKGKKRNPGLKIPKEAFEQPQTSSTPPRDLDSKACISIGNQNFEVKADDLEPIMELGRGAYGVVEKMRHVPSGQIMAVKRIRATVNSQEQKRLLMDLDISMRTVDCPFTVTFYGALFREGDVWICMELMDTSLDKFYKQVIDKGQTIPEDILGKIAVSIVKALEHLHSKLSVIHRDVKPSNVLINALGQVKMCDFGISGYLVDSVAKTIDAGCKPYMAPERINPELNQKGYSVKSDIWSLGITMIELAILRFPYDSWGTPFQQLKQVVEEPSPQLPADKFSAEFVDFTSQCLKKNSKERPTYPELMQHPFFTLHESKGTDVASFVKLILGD

Compound: C=CC(=O)Nc1cc(Nc2ncc(Cl)c(Nc3ccccc3S(=O)(=O)C(C)C)n2)c(OC)cc1N(C)CCN(C)C
- Activity [1]: 100%
- Activity [2]: 14%
- Activity [3]: 10%
- Activity [4]: 94%
- Activity [5]: 96%
- Activity [6]: 0%
- Activity [7]: 2.7%
- Activity [8]: 2.9%
- Activity [9]: 48%
- Activity [10]: 93%
- Activity [11]: 34%
- Activity [12]: 96%
- Activity [13]: 90%
- Activity [14]: 35%
- Activity [15]: 8.1%
- Activity [16]: 66%
- Activity [17]: 3.1%
- Tmax [18]: 1.17 h
- Activity [19]: 77%
- Activity [20]: 96%
- Activity [21]: 38%
- Activity [22]: 26%
- Activity [23]: 0%
- Activity [24]: 0%
